Screens: PubChem, several laboratories
AHR activator: activates the human aryl hydrocarbon receptor | P35869 | AHR-responsive luciferase reporter cells, luminescence | activation, % at 5 µM | actives 2.5% (n = 320,000); in the data active = activation above about 47%;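 also: 0% = vehicle wells and 100% = reference agonist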
SR-BI DiI-HDL act: activators of SR-BI mediated HDL lipid uptake | CHO ldlA[mSR-BI] cells, DiI-HDL uptake fluorescence, 3 h; 100 = double the neutral-control signal | activation, % at 12.5 µM | actives 0.096% (n = 320,000) | AID 504775;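 active = mean replicate activation of at least 60% and every replicate at or above 60%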;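 also: 0% = median plate neutral-control signal and 100% = twice that signal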
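Assay system: CHO ldlA[mSR-BI] cells, LDL receptor-null, SR-BI overexpressing; medium: Ham's F12 with 0.5% BSA, HEPES 25 mM, pH 7.4; also added: DiI-HDL 10 µg/mL; timing: 3 h uptake period with compound, 37 °C; signal: DiI fluorescence, bottom read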
GAA850 FXN act: activators of GAA850 frataxin (FXN) promoter | HEK293 lucGAA850 FXN promoter luciferase reporter, 24 h; percent of 10 µM SAHA response | activation, % at 6 µM | actives 0.56% (n = 360,000) | AID 540364;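 active = activation above the average of all compounds screened plus 3 SD, cutoff fixed separately per campaign, cut at about 7.5% in these data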;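 also: 0% = DMSO wells and 100% = 10 µM SAHA wells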
SR-BI HDL uptake: inhibitors of mouse SR-BI mediated HDL lipid uptake. ldlA[mSR-BI] CHO cells, DiI-HDL uptake fluorescence, 3 h. inhibition, % at 12.5 µM. actives 0.96% (n = 320,000);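 active = mean replicate inhibition of at least 70% and a set share of replicates each scoring 70 or more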;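 also: 0% = median of neutral control wells and 100% = median of positive control wells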
Target sequence (Q61009 whole entry, looked up): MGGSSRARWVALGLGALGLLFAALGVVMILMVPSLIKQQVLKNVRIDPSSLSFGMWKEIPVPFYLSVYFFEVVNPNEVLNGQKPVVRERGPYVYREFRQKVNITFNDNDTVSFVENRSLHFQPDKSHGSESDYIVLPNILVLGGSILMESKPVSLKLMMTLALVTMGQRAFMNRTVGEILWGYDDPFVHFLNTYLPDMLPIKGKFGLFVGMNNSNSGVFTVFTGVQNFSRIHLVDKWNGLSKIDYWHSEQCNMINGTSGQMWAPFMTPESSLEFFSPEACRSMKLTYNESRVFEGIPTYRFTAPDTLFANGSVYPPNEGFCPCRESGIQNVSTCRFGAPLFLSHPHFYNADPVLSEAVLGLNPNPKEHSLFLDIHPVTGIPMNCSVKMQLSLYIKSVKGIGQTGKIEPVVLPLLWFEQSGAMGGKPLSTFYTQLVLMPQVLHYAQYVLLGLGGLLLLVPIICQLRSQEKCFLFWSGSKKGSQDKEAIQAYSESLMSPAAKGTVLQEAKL
GASC-1 inh: human JMJD2C demethylase inhibition; GST-JMJD2C(1-420) H3K9me3 demethylation, DELFIA europium; actives 0.069% (n = 330,000); AID 2099; inhibition, % at 2.35 µM; Q9H3R0;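 active = more than half of a compound's replicate wells show inhibition beyond 50%, single wells judged on their own value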;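 also: signal counts dimethyl H3K9 product captured on neutravidin plate; 0% = median of DMSO wells and 100% = 0.3 times that DMSO median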
GAA30 FXN cntr: GAA30 FXN promoter activation counter-screen. shares compounds with GAA850 FXN act. HEK293 lucGAA30 FXN promoter luciferase, 24 h; DMSO = 0%, 5 µM ipriflavone = 100%. activation, % at 6 µM. actives 66% (n = 1,900). AID 588350;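 active = mean activation above the mean of solvent-only control wells plus 3 SD, cut at about 22% in these data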;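 also: counterscreen of GAA850 promoter hits where activity marks nonselective or luminescence artifacts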
GAA850 confirm: confirmation of GAA850 frataxin (FXN) promoter activators | actives 86% (n = 1,900) | AID 588351 | shares compounds with GAA850 FXN act | activation, % at 6 µM | HEK293 lucGAA850 FXN promoter luciferase reporter, 24 h; 100% = activation by SAHA;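 active = mean activation above a set limit taken from the primary screen, cut at about 8% in these data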;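 also: 0% = DMSO wells and 100% = 10 µM SAHA wells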
* marks the source's active call; other numbers are inactive results. Most compounds without a hit are left out; they make up all but 3.7% or so of the library.

Screening CC(NC(C)c1ccccc1Cl)C(=O)Nc1cccc(S(=O)(=O)N2CCCCC2)c1 (stereo not given) returned AHR activator -0.1, SR-BI DiI-HDL act -12.2, GAA850 FXN act -1.3 and SR-BI HDL uptake 12.2.
Screening O=S(=O)(Nc1c(O)ccc2ccccc12)c1cccc2ccccc12 returned AHR activator 39.0, SR-BI DiI-HDL act -5.2, GAA850 FXN act -2.9, SR-BI HDL uptake 5.2 and GASC-1 inh -12.1.
`CCc1cccc2c(C(=O)CCl)c[nH]c12` gave AHR activator 27.1, SR-BI DiI-HDL act 4.5, GAA850 FXN act 8.2*, SR-BI HDL uptake -4.5, GASC-1 inh -2.8, GAA30 FXN cntr 31.2* and GAA850 confirm 21.2*.
O=C1c2ccccc2-c2onc3ccc(Oc4ccccc4)c1c23 was read as AHR activator 14.7, SR-BI DiI-HDL act 7.2, GAA850 FXN act 31.9*, SR-BI HDL uptake -7.2, GASC-1 inh -5.7, GAA30 FXN cntr 50.8* and GAA850 confirm 39.7*.
For O=C(/C=C/c1ccccc1)CC(=O)c1ccccc1O the results were AHR activator 8.6, SR-BI DiI-HDL act -2.3, GAA850 FXN act 8.9*, SR-BI HDL uptake 2.3, GASC-1 inh 0.4, GAA30 FXN cntr 72.4* and GAA850 confirm 29.1*.
Screening CCNC(=O)CN(c1ccc(F)cc1)S(=O)(=O)c1ccc2c(c1)OCCO2 returned AHR activator -3.9 and GAA850 FXN act 0.2.
For CC(/C=C/c1ccc(OCc2ccccc2)cc1)=N\O the results were AHR activator -4.7, SR-BI DiI-HDL act -15.8, GAA850 FXN act 7.9*, SR-BI HDL uptake 15.8, GASC-1 inh 4.5, GAA30 FXN cntr 117.5* and GAA850 confirm 38.2*.
`O=C(CN1C(=O)NC(CCc2ccccc2)C1=O)Nc1ccccc1C(F)(F)F` (stereo not given) gave AHR activator -1.0, SR-BI DiI-HDL act -6.0, GAA850 FXN act 0.1, SR-BI HDL uptake 6.0 and GASC-1 inh 16.9.
For O=C(CC1NC(=O)NC1=O)Nc1ccc(Cl)cc1 (stereo not given) the results were AHR activator 1.3, SR-BI DiI-HDL act 46.0, GAA850 FXN act 2.0, SR-BI HDL uptake -46.0 and GASC-1 inh 9.8.
COc1cc(NC(=O)Cn2ncc(Cl)c(Cl)c2=O)c(C)cc1[N+](=O)[O-] was read as SR-BI DiI-HDL act 5.1, GAA850 FXN act 11.8*, SR-BI HDL uptake -5.1, GASC-1 inh 3.0, GAA30 FXN cntr -82.3 and GAA850 confirm -18.4.
For CC(C)(C)n1nc(-c2ccc(Cl)cc2)c2c(N)ncnc21 the results were AHR activator 4.0, SR-BI DiI-HDL act -18.6, GAA850 FXN act 11.3*, SR-BI HDL uptake 18.6, GASC-1 inh 10.0, GAA30 FXN cntr 64.2* and GAA850 confirm 5.7.
For COc1ccc(NS(=O)(=O)c2cc(NC(=O)[C@@H](NC(N)=O)C(C)C)ccc2C)cc1 the results were AHR activator 4.0, GAA850 FXN act 1.5 and GASC-1 inh 13.1.
`CCOc1ccccc1CN1CCNC(=O)C1CC(=O)NC1CCCCC1` (stereo not given) gave AHR activator -0.2, SR-BI DiI-HDL act 27.4, GAA850 FXN act 0.8, SR-BI HDL uptake -27.4 and GASC-1 inh 23.5.
Screening Cc1ccc(NC(=S)N/N=C/c2c(C)[nH]c3ccccc23)cc1 returned AHR activator 75.3*, SR-BI DiI-HDL act -102.1, GAA850 FXN act 7.9*, SR-BI HDL uptake 102.1*, GASC-1 inh 0.7, GAA30 FXN cntr 30.8* and GAA850 confirm 20.6*.
`N/C(=N\OC(=O)c1cccs1)c1ccccc1` gave AHR activator 23.1, SR-BI DiI-HDL act -6.4, GAA850 FXN act 7.7*, SR-BI HDL uptake 6.4, GASC-1 inh 4.9, GAA30 FXN cntr 99.0* and GAA850 confirm 28.4*.
